In ChEMBL document CHEMBL4513216, “Probing the Open Global Health Chemical Diversity Library for Multistage-Active Starting Points for Next-Generation Antimalarials” (ACS Infect Dis, 2020):

Test: Toxicity liver stage against HepG2, at 10uM
Assay type: cell-based
Parameters: test concentration 10 uM, cell line HepG2-A16-CD81EGFP
Settings: human, HepG2-A16-CD81EGFP cells; read-out: INHIBITION
Outline: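 Uninfected HepG2-A16-CD81EGFP cells, 3 × 10^3 per well, 1536-well, plated on prespotted compound at 10 μM final, parasite-free screening media added to match infected plates; puromycin 10 μM positive, DMSO 0.5% negative; run in parallel with 48 h PbLuc assay at 37 °C, 5% CO2; viability by CellTiter-Glo luminescence, normalized to controls.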

In order of rising cytotoxicity at 10 µM:
1. COCc1ncc(CN2CCC3(CCNCC3)CC2)cn1  -139%
2. CN(C)CCOCC1CN(Cc2cccc(F)c2)Cc2nccn2C1 (configuration not stated)  -131%
3. OC[C@H]1CN(Cc2c(Cl)cncc2Cl)C[C@H]1CN1CCCC1  -127%
4. Cn1c2c(c(=O)n1C)CN(C(=O)c1cnccn1)CCC2  -113%
5. CN(C)CC(=O)N1Cc2nc(C(=O)N3CCCN(C)CC3)oc2C1  -105%
6. CCc1ncc(CN[C@@H]2CCCN(C(C)=O)[C@H]2c2ccc(C)s2)cn1  -26.2%
7. CCCc1nc(C(=O)N[C@H]2COC[C@@H]2N2CCN(C)CC2)cs1  -23.8%
8. CCn1cnnc1CNC(=O)N1CCN(Cc2ccco2)CC1  -17.4%
9. CCCc1cc(C(=O)N2CCCC(n3ccnc3C)C2)[nH]n1 (configuration not stated)  -15.6%
10. CCCc1nc(C(=O)NCCCn2nnc3ccccc32)cs1  -14%
11. Cc1nn(C)c(N2CCOCC2)c1CNC1CCC(O)CC1 (configuration not stated)  -13.2%
12. Cc1nc(-c2ccsc2)ccc1C(=O)NCCN1CCN(C)CC1  -11.2%
13. COC1CN(C(=O)Nc2ccccc2)CCC(=O)N(C)c2ccccc21 (configuration not stated)  -9.69%
14. CC(=O)Nc1ccc(CNCC(O)c2ccc(Cl)cc2)cc1 (configuration not stated)  -8.74%
15. CCN1CCN(c2ccc(F)cc2C(C)NCc2ccnn2C)CC1 (configuration not stated)  -8.33%
16. CC(C)[C@H]1CN(CC2CCC2)C[C@@H]1NC(=O)c1ccc(=O)[nH]c1  -7.85%
17. O=C(C1CN(Cc2ccsc2)Cc2ccnn2C1)N1CCCC1 (configuration not stated)  -6.93%
18. COCCN1C(=O)CCC12CCC(NC(=O)c1cnccn1)CC2 (configuration not stated)  -6.19%
19. COc1ccc(Nc2nc3c(C)nn(C)c3c(=O)n2C)c(C)c1  -6.06%
20. CC(C)Oc1cccc(CN2CCC(C(C)N3CCOCC3)CC2)c1 (configuration not stated)  -5.84%
21. O=C(COc1ccc2c(c1)CCC2)NS(=O)(=O)c1cncc(Br)c1  -5.82%
22. N#CCCN(C(=O)CN1CCCC1c1ccsc1)c1ccccc1F (configuration not stated)  -5.8%
23. CC(C)Nc1nc2c(s1)C(=O)CN(C(=O)NCCc1ccccc1)C2  -5.55%
24. O=C1COc2ccc(C(=O)NS(=O)(=O)c3ccc(F)cc3F)cc2N1  -4.72%
25. Cc1cccc(NC(=O)[C@@H]2CCCN2Cc2nc3ccccc3o2)n1  -4.61%
26. Cc1ccnc(NC(=O)c2cc(C)oc2C)c1  -4.57%
27. Cc1cc(C)n(CC2CCCN2CCCS(N)(=O)=O)n1 (configuration not stated)  -4.1%
28. COc1cc2c(cc1C(=O)N1CCCCC1c1ccccn1)CCC2 (configuration not stated)  -2.8%
29. c1cc(CN2CCOC(Cn3cccn3)C2)c2c(c1)OCCO2 (configuration not stated)  -2.66%
30. N#CCCN(CC1CCCO1)C(=O)c1ccc(C#N)cc1 (configuration not stated)  -2.45%
31. CC(C)OCC(=O)N1CCC(c2ncncc2-c2ccnc(N)c2)C1 (configuration not stated)  -2.44%
32. Cc1cccnc1NC(=O)CSc1ccc2c(c1)OCCO2  -1.66%
33. Cc1ccc(OCCC(=O)NCCCN2CCCC2=O)c(C)c1  -1.08%
34. CC(C)c1cc(N2CCC(N(C)C)C2)n2nccc2n1 (configuration not stated)  -0.869%
35. Cn1cc(C(=O)N(Cc2ccco2)Cc2cccs2)ccc1=O  -0.0261%
36. CCOCCn1nc(C)cc1C(=O)N1CC(C)(C)[C@@](C)(O)C1  0.301%
37. Cn1ncc2c1CCCC2NCc1cccnc1 (configuration not stated)  0.999%
38. CCC(C)Oc1ccc(CNCCNC(C)=O)cc1Cl (configuration not stated)  1.12%
39. NC(=O)N1CC[C@H](O)[C@@H]1Cc1cccnc1  1.72%
40. CN(C)C(=O)CCCS(=O)(=O)Cc1cc(Cl)c2c(c1)OCCO2  2.47%
41. CCOC(=O)c1cnn(-c2cc(Oc3ccccc3)ncn2)c1N  2.93%
42. Cc1ccc(CN(C(=O)C(C)S(C)(=O)=O)C2CC2)cc1C (configuration not stated)  3.28%
43. CCc1cnc(N)nc1NCc1ccc(OC)c(OC)c1  3.48%
44. NC(=O)COc1ccc(CN2CCC3(CC2)[C@H](O)C[C@@H]3O)cc1Cl  3.76%
45. Cc1nc(OCC(=O)N2CCCC2)cc(-n2cccn2)n1  3.99%
46. O=C1CCC(C(=O)N2CCC(Cn3cc(C4CCCC4)nn3)CC2)=NN1  5.14%
47. CCNc1ncc(CN(Cc2ccccc2)CC(C)CO)cn1 (configuration not stated)  6.33%
48. COc1ccccc1C1(CNCc2cccc(C#N)c2)CCOCC1  6.37%
49. OCCN1CCCCC1C1OCCO1 (configuration not stated)  6.66%
50. Cn1nc(C(=O)NCc2ccccn2)c2c1CCS(=O)(=O)C2  7.21%
51. Cc1ccc(-n2nnnc2C2(NCc3ccco3)CCCC2)cc1  7.55%
52. COc1ccc(-c2ccccc2CCN)c(OC)c1  8.95%
53. CCOc1ccccc1OCCN(C)Cc1ncnn1CC  10.2%
54. CC(=O)NCCNC(=O)NCCCc1cccc(F)c1  10.5%
55. CC(C)(C)CC(=O)N1CSCC1C(=O)NC1=NCCS1 (configuration not stated)  17.9%
56. Cc1ncc(C(=O)NCCNc2ncnc3sccc23)s1  27.6%
57. CC(=O)c1sc(Nc2ccc(Cl)cn2)nc1C  41.9%
